Active and inactive are the calls of the source. No cut-off for these calls is given here.
system: Canis familiaris; assay: Diuretic activity in the dog (2 animals/dose) at (dose 1.56 mg/Kg), when administered perorally; type: functional, Canis lupus familiaris, Urine; conditions: not given
Procedure, shortened: (§1)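 Trained male beagles, fasted 24 h with tap water ad libitum. Bladder emptied by catheter, then 20 mL/kg tap water by stomach tube, with 4 mL/kg water at each hourly catheterization up to 8 h. The first 2 h of urine served as control. Oral dosing came after the second catheterization, and 1–6 h urine was pooled. Na⁺ and K⁺ were measured by flame photometry, Cl⁻ argentometrically, in mequiv/kg.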

| SMILES | Diuretic activity |
| --- | --- |
| NS(=O)(=O)c1cc(S(=O)(=O)[O-])c(NCc2ccccc2)cc1S(=O)(=O)C1CCCCC1.[Na+] | 51 ml kg-1 6hr-1 |
| N.NS(=O)(=O)c1cc(S(=O)(=O)O)c(NCc2ccccc2)cc1Oc1ccccc1 | 48 ml kg-1 6hr-1 |

organism: Rattus norvegicus; assay: Saluretic activity in the rat measured as concentration of K+ in urine; type: functional; conditions: not given
Procedure, shortened: (§2)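 Rats deprived of food 24 h, water ad libitum, dosed 50 mg/kg by stomach tube as suspension in 2% starch, no extra water load. Groups of three in diuresis funnels; urine over first 5 h collected. Na⁺ and K⁺ by flame photometry, Cl⁻ argentometrically; expressed as mequiv/kg.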

| SMILES | Saluretic activity |
| --- | --- |
| NS(=O)(=O)c1cc(S(=O)(=O)[O-])c(NCc2ccncc2)cc1Cl.[Na+] | 0.4 m equiv 5hr-1 kg-1 |
| NS(=O)(=O)c1cc(S(=O)(=O)[O-])c(N(Cc2ccccc2)Cc2ccccc2)cc1Cl.[Na+] | 0.8 m equiv 5hr-1 kg-1 |
| NC(N)=NC(=O)c1nc(Cl)c(N)nc1N.NS(=O)(=O)c1cc(S(=O)(=O)O)c(NCc2ccco2)cc1Oc1ccccc1 | 0.3 m equiv 5hr-1 kg-1 |
| NS(=O)(=O)c1cc(S(=O)(=O)[O-])c(NCc2ccccc2)cc1S(=O)(=O)C1CCCCC1.[Na+] | 1.7 m equiv 5hr-1 kg-1 |
| N.NS(=O)(=O)c1cc(S(=O)(=O)O)c(NCc2ccccc2)cc1Oc1ccccc1 | 2.2 m equiv 5hr-1 kg-1 |

system: Canis familiaris; assay: Salidiuretic activity on the basis of the 1.56 mg/Kg po dog assay; compound was moderately active; type: functional, organism-based; conditions: Canis lupus familiaris; Urine

| SMILES | Saldiuretic activity |
| --- | --- |
| NS(=O)(=O)c1cc(S(=O)(=O)[O-])c(NCc2ccccc2)cc1S(=O)(=O)C1CCCCC1.[Na+] | Weak activity |

system: Rattus norvegicus; assay: Salidiuretic activity on the basis of the 50 mg/kg po rat assay; compound was active; type: functional, organism-based; design: dose 50 mg/kg; conditions: Urine

| SMILES | Saldiuretic activity |
| --- | --- |
| NS(=O)(=O)c1cc(S(=O)(=O)[O-])c(NCc2ccccc2)cc1S(=O)(=O)C1CCCCC1.[Na+] | Active |

system: Canis familiaris; assay: Saluretic activity in the dog measured as concentration of K+ in urinary excretion (2 animals/dose) at (dose 1.56 mg/Kg, po); type: functional, Canis lupus familiaris, Urine; conditions: not given
Procedure, shortened: (§3)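 Male beagles trained to rest on a table and to accept stomach tube and catheter. Food withdrawn 24 h before, tap water ad libitum. Bladder emptied by catheter, then 20 mL/kg tap water by stomach tube. Catheterized hourly up to 8 h with 4 mL/kg water orally each time; first 2 h urine served as control. Oral dosing after second catheterization. Pooled 1–6 h urine; Na⁺/K⁺ by flame photometry, Cl⁻ argentometrically.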

| SMILES | Saluretic activity |
| --- | --- |
| NS(=O)(=O)c1cc(S(=O)(=O)[O-])c(NCc2ccccc2)cc1S(=O)(=O)C1CCCCC1.[Na+] | 0.56 m equiv 6hr-1 kg-1 |

system: not listed separately; assay: It is the ratio, measured as saluretic activity in the dog as concentration of Na+ in urinary excretion (dose 1.56 mg/Kg, perorally) to that of K; type: functional, Urine; conditions: not given; procedure, shortened: as §1

| SMILES | Ratio |
| --- | --- |
| N.NS(=O)(=O)c1cc(S(=O)(=O)O)c(NCc2ccccc2)cc1Oc1ccccc1 | 5.9 |

system: not listed separately; assay: It is the ratio, measured as saluretic activity in the dog as concentration of Cl- in urinary excretion (dose 1.56 mg/Kg, po) to that of (Na+)+(K+); type: functional, Urine; conditions: not given; procedure, shortened: as §1

| SMILES | Ratio |
| --- | --- |
| NS(=O)(=O)c1cc(S(=O)(=O)[O-])c(NCc2ccccc2)cc1S(=O)(=O)C1CCCCC1.[Na+] | 1.05 |

organism: Rattus norvegicus; assay: Diuretic activity in the rats, determined by a modified Lipschitz test; type: functional, Urine; conditions: not given
Procedure, shortened: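 Modified Lipschitz test: rats deprived of water 24 h, grouped in threes of similar weight in diuresis funnels. Oral dose of 50 mg/kg, suspended in 2% starch solution, by stomach tube.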

| SMILES | Diuretic activity |
| --- | --- |
| NS(=O)(=O)c1cc(S(=O)(=O)[O-])c(NCc2ccncc2)cc1Cl.[Na+] | 0.2 mL/kg |
| NS(=O)(=O)c1cc(S(=O)(=O)[O-])c(N(Cc2ccccc2)Cc2ccccc2)cc1Cl.[Na+] | 0.7 mL/kg |
| NC(N)=NC(=O)c1nc(Cl)c(N)nc1N.NS(=O)(=O)c1cc(S(=O)(=O)O)c(NCc2ccco2)cc1Oc1ccccc1 | 1.9 mL/kg |
| NS(=O)(=O)c1cc(S(=O)(=O)[O-])c(NCc2ccccc2)cc1S(=O)(=O)C1CCCCC1.[Na+] | 0.5 mL/kg |
| N.NS(=O)(=O)c1cc(S(=O)(=O)O)c(NCc2ccccc2)cc1Oc1ccccc1 | 3 mL/kg |

system: Canis familiaris; assay: Salidiuretic activity on the basis of the 1.56 mg/Kg po dog assay; compound was found to be active; type: functional, organism-based; conditions: Canis lupus familiaris; Urine

| SMILES | Saldiuretic activity |
| --- | --- |
| N.NS(=O)(=O)c1cc(S(=O)(=O)O)c(NCc2ccccc2)cc1Oc1ccccc1 | Active |

system: Canis familiaris; assay: Saluretic activity in the dog measured as concentration of Cl - in urinary excretion (2 animals/dose) at (dose 1.56 mg/Kg, perorally); type: functional, Canis lupus familiaris, Urine; conditions: not given
Procedure, shortened: (§4)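 Male beagles trained to the procedures, food withdrawn 24 h before, tap water ad libitum. Bladder emptied by catheter, then 20 mL/kg tap water by stomach tube, plus 4 mL/kg orally at each hourly catheterization up to 8 h. The first 2 h of urine served as control. Compound given orally after the second catheterization. Urine from 1–6 h post-dose pooled; Na⁺ and K⁺ by flame photometry, Cl⁻ argentometrically, in mequiv/kg.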

| SMILES | Saldiuretic activity |
| --- | --- |
| N.NS(=O)(=O)c1cc(S(=O)(=O)O)c(NCc2ccccc2)cc1Oc1ccccc1 | 3.91 m equiv 6hr-1 kg-1 |

system: Canis familiaris; assay: Saluretic activity in the dog measured as concentration of Na+ in urinary excretion (2 animals/dose) at (dose 1.56 mg/Kg, perorally); type: functional, Canis lupus familiaris, Urine; conditions: not given; procedure, shortened: as §3

| SMILES | Saluretic activity |
| --- | --- |
| N.NS(=O)(=O)c1cc(S(=O)(=O)O)c(NCc2ccccc2)cc1Oc1ccccc1 | 3.12 m equiv 6hr-1 kg-1 |

system: Canis familiaris; assay: Saluretic activity in the dog measured as concentration of Na+ in urinary excretion (2 animals/dose) at (dose 1.56 mg/Kg, po); type: functional, Canis lupus familiaris, Urine; conditions: not given; procedure, shortened: as §3

| SMILES | Saluretic activity |
| --- | --- |
| NS(=O)(=O)c1cc(S(=O)(=O)[O-])c(NCc2ccccc2)cc1S(=O)(=O)C1CCCCC1.[Na+] | 3.23 m equiv 6hr-1 kg-1 |

organism: Rattus norvegicus; assay: Saluretic activity in the rat measured as concentration of chloride in urine; type: functional; conditions: not given; procedure, shortened: as §2

| SMILES | Saluretic activity |
| --- | --- |
| NS(=O)(=O)c1cc(S(=O)(=O)[O-])c(NCc2ccncc2)cc1Cl.[Na+] | 0.1 m equiv 5hr-1 kg-1 |
| NS(=O)(=O)c1cc(S(=O)(=O)[O-])c(N(Cc2ccccc2)Cc2ccccc2)cc1Cl.[Na+] | 0.9 m equiv 5hr-1 kg-1 |
| NC(N)=NC(=O)c1nc(Cl)c(N)nc1N.NS(=O)(=O)c1cc(S(=O)(=O)O)c(NCc2ccco2)cc1Oc1ccccc1 | 2.7 m equiv 5hr-1 kg-1 |
| NS(=O)(=O)c1cc(S(=O)(=O)[O-])c(NCc2ccccc2)cc1S(=O)(=O)C1CCCCC1.[Na+] | 1.8 m equiv 5hr-1 kg-1 |
| N.NS(=O)(=O)c1cc(S(=O)(=O)O)c(NCc2ccccc2)cc1Oc1ccccc1 | 6.9 m equiv 5hr-1 kg-1 |

system: Rattus norvegicus; assay: Salidiuretic activity on the basis of the 50 mg/kg po rat assay; compound was found to be active; type: functional, organism-based; design: dose 50 mg/kg; conditions: Urine

| SMILES | Saldiuretic activity |
| --- | --- |
| N.NS(=O)(=O)c1cc(S(=O)(=O)O)c(NCc2ccccc2)cc1Oc1ccccc1 | Active |

organism: Rattus norvegicus; assay: Saluretic activity in the rat measured as concentration of Na+ in urine; type: functional; conditions: not given; procedure, shortened: as §2

| SMILES | Saluretic activity |
| --- | --- |
| NS(=O)(=O)c1cc(S(=O)(=O)[O-])c(NCc2ccncc2)cc1Cl.[Na+] | 0.1 m equiv 5hr-1 kg-1 |
| NS(=O)(=O)c1cc(S(=O)(=O)[O-])c(N(Cc2ccccc2)Cc2ccccc2)cc1Cl.[Na+] | 0.3 m equiv 5hr-1 kg-1 |
| NC(N)=NC(=O)c1nc(Cl)c(N)nc1N.NS(=O)(=O)c1cc(S(=O)(=O)O)c(NCc2ccco2)cc1Oc1ccccc1 | 3.7 m equiv 5hr-1 kg-1 |
| NS(=O)(=O)c1cc(S(=O)(=O)[O-])c(NCc2ccccc2)cc1S(=O)(=O)C1CCCCC1.[Na+] | 2 m equiv 5hr-1 kg-1 |
| N.NS(=O)(=O)c1cc(S(=O)(=O)O)c(NCc2ccccc2)cc1Oc1ccccc1 | 4.9 m equiv 5hr-1 kg-1 |

system: not listed separately; assay: It is the ratio, measured as saluretic activity in the dog as concentration of Na+ in urinary excretion (dose 1.56 mg/Kg, po) to that of K; type: functional, Urine; conditions: not given; procedure, shortened: as §1

| SMILES | Ratio |
| --- | --- |
| NS(=O)(=O)c1cc(S(=O)(=O)[O-])c(NCc2ccccc2)cc1S(=O)(=O)C1CCCCC1.[Na+] | 5.8 |

system: Canis familiaris; assay: Saluretic activity in the dog measured as concentration of Cl - in urinary excretion (2 animals/dose) at (dose 1.56 mg/Kg, po); type: functional, Canis lupus familiaris, Urine; conditions: not given; procedure, shortened: as §4

| SMILES | Saldiuretic activity |
| --- | --- |
| NS(=O)(=O)c1cc(S(=O)(=O)[O-])c(NCc2ccccc2)cc1S(=O)(=O)C1CCCCC1.[Na+] | 3.94 m equiv 6hr-1 kg-1 |

system: Canis familiaris; assay: Saluretic activity in the dog measured as concentration of K+ in urinary excretion (2 animals/dose) at (dose 1.56 mg/Kg, perorally); type: functional, Canis lupus familiaris, Urine; conditions: not given; procedure, shortened: as §4

| SMILES | Saluretic activity |
| --- | --- |
| N.NS(=O)(=O)c1cc(S(=O)(=O)O)c(NCc2ccccc2)cc1Oc1ccccc1 | 0.53 m equiv 6hr-1 kg-1 |

system: not listed separately; assay: It is the ratio, measured as saluretic activity in the dog as concentration of Cl- in urinary excretion (dose 1.56 mg/Kg, perorally) to that of (Na+)+(K+); type: functional, Urine; conditions: not given; procedure, shortened: as §1

| SMILES | Ratio |
| --- | --- |
| N.NS(=O)(=O)c1cc(S(=O)(=O)O)c(NCc2ccccc2)cc1Oc1ccccc1 | 1.1 |

— ChEMBL document CHEMBL1122273, “5-sulfamoylorthanilic acids, a sulfonamide series with salidiuretic activity” (J Med Chem, 1983)
